According to ChEMBL document CHEMBL4808165, “Design of Thioether Cyclic Peptide Scaffolds with Passive Permeability and Oral Exposure” (J Med Chem, 2021):
Values after ≈ are worked out from the molar mass of the structure shown. Positions of bridges follow the written chain, without caps; N, C: chain ends. Non-standard residues stand in square brackets, D forms with d. Residues, ends and D or L forms follow the SMILES beside them. NMeF = CN[C@@H](Cc1ccccc1)C(=O)O; NMeNle = CCCC[C@H](NC)C(=O)O; Nle = CCCC[C@H](N)C(=O)O

Columns and labels:
[1] = Half life in Sprague-Dawley rat at 5 mg/kg, po or 0.5 mg/kg, iv measured up to 24 hrs by HPLC-MS/MS analysis; assay type: ADME, organism-based; details: in vivo
Method in brief: (§1)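 Rat dosing in PEG300:20% Solutol/PBS (10:25:65). IV into a jugular cannula at 0.5 mg/kg (1 mg/kg for some analogues), 1 mL/kg. PO by gavage at 5 mg/kg from a 0.5 mg/mL solution. Blood drawn via jugular cannula at 5 min (IV only), 15 min, 0.5, 1, 2, 4, 7 and 24 h. Plasma analysed by HPLC-MS/MS. Parameters from noncompartmental analysis.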

[2] = Clearance in Sprague-Dawley rat liver microsomes measured up to 30 mins in presence of NADPH by HPLC-MS/MS analysis; assay type: ADME, Microsome; details: read-out: CLH
[3] = 1-Octanol/phosphate buffered-saline distribution coefficient, logD of compound at pH 7.4 measured after 4 hrs by LC-MS analysis; assay type: physicochemical
Method in brief: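 PBS pH 7.4 and 1-octanol, each pre-saturated with the other. 10 mM DMSO stock, dispensed with an internal reference compound in triplicate and dried. Residue shaken in octanol plus buffer for at least 4 h, then centrifuged to separate phases. Both phases quantified by LC-MS/MS. Log D taken from the phase peak-area ratio, normalised to internal standard.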

[4] = Clearance in Sprague-Dawley rat at 5 mg/kg, po or 0.5 mg/kg, iv measured up to 24 hrs by HPLC-MS/MS analysis; assay type: ADME, organism-based; details: in vivo; method in brief: as §1
[5] = Apparent permeability across apical to basolateral membrane in MDCKII-LE cells measured after 120 mins by RapidFire-MS analysis; assay type: ADME, cell-based, Canis lupus familiaris; details: dog, MDCK
Method in brief: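 MDCK-LE (low efflux) cells seeded at about 265,000 cells/cm² on Transwells and cultured 4 days. Apical-to-basal transport run in triplicate at 10 μM in HBSS/10 mM HEPES pH 7.4 with 0.02% BSA, 120 min at 37 °C without shaking. Bestatin used as integrity marker. Donor and acceptor quantified by MS against glyburide internal standard. Papp and % recovery calculated.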

[6] = Clearance in human liver microsomes measured up to 30 mins in presence of NADPH by HPLC-MS/MS analysis; assay type: ADME, Microsome; details: read-out: CLH
Method in brief: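 Human liver microsomes at 1.25 mg/mL protein in phosphate buffer pH 7.4. Test article at 10 μM, shaken at 37 °C. Reaction started with 2 mM NADPH/4 mM MgCl₂. Aliquots taken at 0, 5, 15 and 30 min and quenched with acetonitrile containing glibenclamide. Parent remaining measured by LC-MS/MS. Elimination rate constant converted to in vitro clearance.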

[7] = Cmax in Sprague-Dawley rat systemic circulation at 5 mg/kg, po or 0.5 mg/kg, iv measured up to 24 hrs by HPLC-MS/MS analysis; assay type: ADME, organism-based; parameters: dose 5 mg/kg, time <=24; method in brief: as §1
[8] = AUC in Sprague-Dawley rat systemic circulation at 5 mg/kg, po or 0.5 mg/kg, iv measured up to 24 hrs by HPLC-MS/MS analysis; assay type: ADME, organism-based; parameters: dose 5 mg/kg, time <=24; method in brief: as §1
[9] = Oral bioavailability in Sprague-Dawley rat at 5 mg/kg measured up to 24 hrs by HPLC-MS/MS analysis; assay type: ADME, organism-based; details: in vivo; method in brief: as §1
[10] = Volume of distribution at steady state in Sprague-Dawley rat at 5 mg/kg, po or 0.5 mg/kg, iv measured up to 24 hrs by HPLC-MS/MS analysis; assay type: ADME, organism-based; details: in vivo, read-out: Vdss; method in brief: as §1
[11] = Aqueous solubility of the compound at pH 6.8; assay type: physicochemical; details: buffer
Method in brief: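 Thermodynamic (equilibrium) solubility. 10 mM DMSO stock dried down, then pH 6.8 phosphate buffer added to a target of 1 mM. Shaken at 1350 rpm at ambient temperature for 16–24 h. Supernatant centrifuged twice, diluted 200-fold and quantified by RapidFire-MS/MS against a 4-point calibration curve.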

SMILES | half-life [1] [min] | microsomal CLint [2] [µL/min/mg] | logD at 4 h [3] | clearance [4] [mL/min/kg] | Papp A→B at 2 h [5] [×10⁻⁶ cm/s] | microsomal CLint [6] [µL/min/mg] | Cmax [7] [nM] | AUC at 24 h [8] [µM·h] | bioavailability [9] [%] | Vd [10] [L/kg] | solubility [11] [µM]
CCCC[C@@H]1NC(=O)C2CCCN2C(=O)[C@H](CCCC)NC(=O)[C@H](Cc2ccccc2)NC(=O)CSC[C@H](C(=O)NC)NC(=O)[C@H](CCCC)NC1=O (some centres undefined) | 12 | ≥ 350 | 3.1 | 222 | 0.6 | ≥ 350 | 1.7 | 0.0006 | < 1 | 2 | 200 (≈ 152 µg/mL)
CCCC[C@@H]1NC(=O)[C@H](CCCC)NC(=O)[C@H]2CCCN2C(=O)[C@H](CCCC)NC(=O)[C@H](Cc2ccccc2)NC(=O)CSC[C@H](C(=O)NC)NC(=O)[C@H](CCCC)NC1=O | 4.8 | ≥ 480 | 3.7 | 72 | 0.2 | ≥ 480 |  |  | < 1 | 0.2 | 9 (≈ 7.84 µg/mL)
CCCC[C@@H]1NC(=O)[C@H](CCCC)NC(=O)[C@H](CCCC)NC(=O)[C@@H](Cc2ccccc2)NC(=O)CSC[C@H](C(=O)NC)NC(=O)[C@H](CCCC)NC1=O |  | ≥ 350 | 3.6 |  | 0.4 | ≥ 350 |  |  |  |  | 5 (≈ 3.87 µg/mL)
CCCC[C@@H]1NC(=O)[C@H](CCCC)N(C)C(=O)[C@H](CCCC)NC(=O)[C@H](CCCC)N(C)C(=O)[C@@H](Cc2ccccc2)NC(=O)CSC[C@H](C(=O)NC)NC1=O |  | ≥ 350 | 4.2 |  | 1.5 | ≥ 350 |  |  |  |  | 18 (≈ 14.4 µg/mL)
CCCC[C@@H]1NC(=O)[C@H](CCCC)N(C)C(=O)[C@H](CCCC)NC(=O)[C@H](Cc2ccccc2)N(C)C(=O)[C@H]([C@@H](C)O)NC(=O)[C@H](CCCC)N(C)C(=O)[C@@H](Cc2ccccc2)NC(=O)CSC[C@@H](C(=O)NC)NC1=O |  | ≥ 120 | 5.2 | 28.4 | < 0.35 | ≥ 120 | 161 | 0.372 | 13 |  | < 4
CCCC[C@@H]1NC(=O)[C@H](CCCC)N(C)C(=O)[C@H](CCCC)NC(=O)[C@H](CCCC)N(C)C(=O)[C@H](CCCC)NC(=O)[C@H](CCCC)N(C)C(=O)[C@@H](Cc2ccccc2)NC(=O)CSC[C@@H](C(=O)NC)NC1=O |  | ≥ 120 | 6 | 33 | < 0.35 | ≥ 120 | 411 | 1.27 | 54 |  | < 4
CCCC[C@@H]1NC(=O)[C@H](Cc2ccccc2)NC(=O)CSC[C@H](C(=O)NC)NC(=O)[C@H](CCCC)NC(=O)[C@H](CCCC)NC(=O)[C@H](CCCC)NC1=O | 18 | ≥ 350 | 3.6 | 702 | 0.6 | ≥ 350 |  |  | < 1 |  | < 4
CCCC[C@@H]1NC(=O)[C@H](Cc2ccccc2)N(C)C(=O)CSC[C@H](C(=O)NC)N(C)C(=O)[C@H](CCCC)NC(=O)[C@H](CCCC)N(C)C(=O)C2CCCN2C1=O (some centres undefined) | 18 | ≥ 350 | 3.6 | 72 | 6.3 | ≥ 350 | 152 | 0.092 | 6 | 1.3 | 216 (≈ 173 µg/mL)
CCCC[C@@H]1NC(=O)[C@H](Cc2ccccc2)N(C)C(=O)[C@@H]2CCCN2C(=O)[C@H](CCCC)N(C)C(=O)[C@H](Cc2ccccc2)NC(=O)CSC[C@@H](C(=O)NC)NC(=O)[C@H](CCCC)N(C)C1=O ({CH2CO}-F[NMeNle]P[NMeF][Nle][NMeNle]C-NHMe; thioether N-7) | 90 | ≥ 480 | 4.9 | 19 | 2.3 | ≥ 480 | 1950 | 1.31 | 84 | 1.1 | 9 (≈ 8.53 µg/mL)
CCCC[C@@H]1NC(=O)[C@H](CCCC)N(C)C(=O)[C@@H]2CCCN2C(=O)[C@H](CCCC)N(C)C(=O)[C@H](Cc2ccccc2)NC(=O)CSC[C@@H](C(=O)NC)NC(=O)[C@H](CCCC)N(C)C1=O ({CH2CO}-F[NMeNle]P[NMeNle][Nle][NMeNle]C-NHMe; thioether N-7) | 36 | ≥ 480 | 4.8 | 35 | 6.4 | ≥ 480 | 868 | 2.13 | 86 | 1.2 | 9 (≈ 8.22 µg/mL)
CCCC[C@@H]1NC(=O)[C@H](CCCC)NC(=O)[C@H](CCCC)N(C)C(=O)[C@@H]2CCCN2C(=O)[C@H](CCCC)N(C)C(=O)[C@H](Cc2ccccc2)NC(=O)CSC[C@@H](C(=O)NC)NC1=O ({CH2CO}-F[NMeNle]P[NMeNle][Nle][Nle]C-NHMe; thioether N-7) | 42 | ≥ 480 | 4.7 | 106 | 0.8 | ≥ 480 | 18 | 0.01 | 1 | 4.4 | 9 (≈ 8.09 µg/mL)
CCCC[C@@H]1NC(=O)[C@H](Cc2ccccc2)NC(=O)CSC[C@@H](C(=O)NC)NC(=O)[C@H](CCCC)N(C)C(=O)[C@H](CCCC)N(C)C(=O)[C@H](CCCC)N(C)C(=O)[C@H](CCCC)NC(=O)[C@H](CCCC)N(C)C1=O ({CH2CO}-F[Nle][NMeNle][Nle][NMeNle][NMeNle][NMeNle]C-NHMe; thioether N-8) |  | ≥ 120 | 6.1 | 12 | < 0.35 | ≥ 120 | 436 | 1.08 | 17 |  | < 4
